Measurements taken from ChEMBL document CHEMBL3091306, “Synthesis, docking and pharmacological evaluation of novel homo- and hetero-bis 3-piperazinylpropylindole derivatives at SERT and 5-HT1A receptor” (Bioorg Med Chem, 2013).

What was measured:
[1] = biological target: Sodium-dependent serotonin transporter (Rattus norvegicus, UniProt P31652); test: Displacement of [3H]paroxetine from SERT in rat cortical membranes after 6 mins by liquid scintillation counting; format: cell membranes
How it was run: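 Rat cortical membranes (0.35 mg original wet weight) incubated with 0.2 nM [3H]paroxetine and test compound at 10^-11–10^-4 M in 50 mM Tris–HCl pH 7.7 with 150 mM NaCl, 5 mM KCl, 1.0 ml, 6 min at 25 °C; stopped by rapid filtration through polyethyleneimine-soaked GF/B filters, ice-cold buffer washes.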

[2] = biological target: T1, 5-hydroxytryptamine receptor 1A (Homo sapiens, UniProt P08908); test: Displacement of [3H]8-OH-DPAT from human 5-HT1A receptor expressed in HEK293 cells; format: cell-based
T1 sequence (P08908 whole entry): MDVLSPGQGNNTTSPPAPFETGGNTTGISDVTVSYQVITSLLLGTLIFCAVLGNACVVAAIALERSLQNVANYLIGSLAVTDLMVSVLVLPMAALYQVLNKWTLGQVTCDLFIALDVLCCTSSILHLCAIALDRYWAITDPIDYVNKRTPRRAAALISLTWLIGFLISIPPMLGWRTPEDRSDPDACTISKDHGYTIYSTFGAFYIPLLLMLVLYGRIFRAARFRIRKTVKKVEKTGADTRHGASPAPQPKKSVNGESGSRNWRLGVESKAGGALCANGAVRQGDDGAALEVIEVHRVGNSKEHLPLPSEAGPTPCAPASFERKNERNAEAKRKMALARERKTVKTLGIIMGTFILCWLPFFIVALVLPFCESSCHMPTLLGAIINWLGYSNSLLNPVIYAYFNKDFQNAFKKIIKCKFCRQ

Sequence of Sodium-dependent serotonin transporter (P31652 whole entry): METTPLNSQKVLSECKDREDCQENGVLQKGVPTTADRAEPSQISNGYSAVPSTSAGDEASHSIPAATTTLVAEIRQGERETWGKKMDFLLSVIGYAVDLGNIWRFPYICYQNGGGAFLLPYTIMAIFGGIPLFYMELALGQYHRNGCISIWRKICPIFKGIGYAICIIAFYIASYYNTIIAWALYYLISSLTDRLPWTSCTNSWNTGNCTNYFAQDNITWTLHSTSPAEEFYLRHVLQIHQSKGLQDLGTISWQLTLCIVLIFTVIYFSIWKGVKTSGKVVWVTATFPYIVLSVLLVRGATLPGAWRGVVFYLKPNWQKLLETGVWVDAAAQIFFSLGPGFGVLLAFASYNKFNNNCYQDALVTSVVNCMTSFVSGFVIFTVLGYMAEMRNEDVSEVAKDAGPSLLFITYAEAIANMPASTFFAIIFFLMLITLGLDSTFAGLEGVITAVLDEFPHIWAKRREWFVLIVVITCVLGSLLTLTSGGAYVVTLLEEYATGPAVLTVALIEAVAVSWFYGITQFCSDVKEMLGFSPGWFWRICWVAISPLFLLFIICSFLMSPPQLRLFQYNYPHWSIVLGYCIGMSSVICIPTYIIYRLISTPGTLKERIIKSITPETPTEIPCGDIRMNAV

| Structure (SMILES) | IC50 [1] | IC50 [2] |
| --- | --- | --- |
| Fc1ccc2[nH]cc(CCCN3CCN(CCCc4c[nH]c5ccccc45)CC3)c2c1 | 26 nM | 16 nM |
| Fc1ccc2[nH]cc(CCCN3CCN(CCCc4c[nH]c5ccc(Br)cc45)CC3)c2c1 | 61 nM | 4900 nM |
| COc1ccc2[nH]cc(CCCN3CCN(CCCc4c[nH]c5ccc(Br)cc45)CC3)c2c1 | 39 nM | 128 nM |
| Fc1ccc2[nH]cc(CCCN3CCN(CCCc4c[nH]c5ccc(F)cc45)CC3)c2c1 | 13 nM | 5700 nM |
| COc1ccc2[nH]cc(CCCN3CCN(CCCc4c[nH]c5ccc(OC)cc45)CC3)c2c1 | 98 nM | 599 nM |
| Brc1ccc2[nH]cc(CCCN3CCN(CCCc4c[nH]c5ccc(Br)cc45)CC3)c2c1 | 87 nM | 1200 nM |
| Brc1ccc2[nH]cc(CCCN3CCN(CCCc4c[nH]c5ccccc45)CC3)c2c1 | 137 nM | 15 nM |

Continued by falling IC50 [1], values first:

| IC50 [1] | IC50 [2] | Structure (SMILES) |
| --- | --- | --- |
| 43 nM | 4500 nM | COc1ccc2[nH]cc(CCCN3CCN(CCCc4c[nH]c5ccccc45)CC3)c2c1 |
| 37 nM | 2700 nM | c1ccc2c(CCCN3CCN(CCCc4c[nH]c5ccccc45)CC3)c[nH]c2c1 |
| 14 nM | 7200 nM | COc1ccc2[nH]cc(CCCN3CCN(CCCc4c[nH]c5ccc(F)cc45)CC3)c2c1 |
